The values that follow come from ChEMBL document CHEMBL3232963, “Discovery of a potent and selective α3β4 nicotinic acetylcholine receptor antagonist from an α-conotoxin synthetic combinatorial library” (J Med Chem, 2014).

What is called IC50 is the concentration that inhibits the measured activity by half. One may read the inhibition as the change of the read-out against control, counted positive when it falls.

Holding throughout (assay type): cell-based
Assay [1] deals with Neuronal acetylcholine receptor; alpha3/beta4 (Rattus norvegicus, UniProt P04757+P12392). Nature of the assay: Antagonist activity at rat alpha3beta4 nAChR expressed in HEK293 cells assessed as inhibition of epibatadine-induced effect after 30 mins by fluorescent membrane potential assay. The method in brief: (§1)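 Stably transfected HEK293 lines (KXα3β4R2, KXα3β2R2, KXα4β2R2; rat subunits) grown in DMEM/10% FBS with G-418, plated 24 h before assay. Cells washed with HBSS, peptide added, then membrane potential blue dye, 30 min at 37 °C. Fluorescence (ex 565/em 530 nm) read up to 60 s after epibatidine to 0.1 μM. IC50 from maximal responses across concentrations; n = 4.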

For assay [2], the target named is Neuronal acetylcholine receptor; alpha3/beta4 (Rattus norvegicus) (UniProt P04757+P12392). Kind of assay: Antagonist activity at rat alpha3beta4 nAChR expressed in HEK293 cells assessed as inhibition of epibatadine-induced effect at 10 uM after 30 mins by fluorescent membrane potential assay relative to mecamylamine. In a few lines:
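Rat α3β4 nAChR stably expressed in HEK293 cells; crude, SPE-desalted individual peptides tested at 10 μM in HBSS with membrane potential blue dye, 30 min at 37 °C. Fluorescence change read after epibatidine (0.1 μM). Percent inhibition set against 10 μM mecamylamine taken as 100%.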

Assay [3] concerns the target Neuronal acetylcholine receptor; alpha4/beta2 (Rattus norvegicus, UniProt P09483+P12390). Kind of assay: Antagonist activity at rat alpha4beta2 nAChR expressed in HEK293 cells assessed as inhibition of epibatadine-induced effect after 30 mins by fluorescent membrane potential assay. In a few lines: as §1
Assay [4] deals with Neuronal acetylcholine receptor; alpha3/beta2 (Rattus norvegicus, UniProt P04757+P12390). Kind of assay: Antagonist activity at rat alpha3beta2 nAChR expressed in HEK293 cells assessed as inhibition of epibatadine-induced effect after 30 mins by fluorescent membrane potential assay. The method in brief:
as §1

Each structure is given as a SMILES string. Bridge positions count the residues as written; N and C are the ends. Square brackets hold non-standard residues; d marks the D form. Peptide text beside a SMILES is read from it. Nle = CCCC[C@H](N)C(=O)O; Nva = CCC[C@H](N)C(=O)O; Abu = CC[C@H](N)C(=O)O

Neuronal acetylcholine receptor; alpha4/beta2, sequence (P09483 whole entry): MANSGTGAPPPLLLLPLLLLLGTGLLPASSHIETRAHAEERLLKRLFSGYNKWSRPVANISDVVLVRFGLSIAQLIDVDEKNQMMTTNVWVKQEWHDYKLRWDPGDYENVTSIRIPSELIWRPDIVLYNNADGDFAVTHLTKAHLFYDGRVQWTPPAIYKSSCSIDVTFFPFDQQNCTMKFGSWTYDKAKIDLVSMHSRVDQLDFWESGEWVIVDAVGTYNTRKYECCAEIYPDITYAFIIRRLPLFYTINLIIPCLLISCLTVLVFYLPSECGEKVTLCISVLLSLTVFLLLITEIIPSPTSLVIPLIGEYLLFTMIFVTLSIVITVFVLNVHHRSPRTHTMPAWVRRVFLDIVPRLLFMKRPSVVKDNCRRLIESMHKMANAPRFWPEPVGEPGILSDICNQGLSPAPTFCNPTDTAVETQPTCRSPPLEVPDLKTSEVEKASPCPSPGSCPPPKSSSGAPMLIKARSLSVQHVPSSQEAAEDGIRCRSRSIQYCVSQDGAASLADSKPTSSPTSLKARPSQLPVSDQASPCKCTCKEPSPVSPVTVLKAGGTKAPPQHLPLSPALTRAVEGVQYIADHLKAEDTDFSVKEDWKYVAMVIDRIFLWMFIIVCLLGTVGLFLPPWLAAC
Neuronal acetylcholine receptor; alpha4/beta2, sequence (P12390 whole entry): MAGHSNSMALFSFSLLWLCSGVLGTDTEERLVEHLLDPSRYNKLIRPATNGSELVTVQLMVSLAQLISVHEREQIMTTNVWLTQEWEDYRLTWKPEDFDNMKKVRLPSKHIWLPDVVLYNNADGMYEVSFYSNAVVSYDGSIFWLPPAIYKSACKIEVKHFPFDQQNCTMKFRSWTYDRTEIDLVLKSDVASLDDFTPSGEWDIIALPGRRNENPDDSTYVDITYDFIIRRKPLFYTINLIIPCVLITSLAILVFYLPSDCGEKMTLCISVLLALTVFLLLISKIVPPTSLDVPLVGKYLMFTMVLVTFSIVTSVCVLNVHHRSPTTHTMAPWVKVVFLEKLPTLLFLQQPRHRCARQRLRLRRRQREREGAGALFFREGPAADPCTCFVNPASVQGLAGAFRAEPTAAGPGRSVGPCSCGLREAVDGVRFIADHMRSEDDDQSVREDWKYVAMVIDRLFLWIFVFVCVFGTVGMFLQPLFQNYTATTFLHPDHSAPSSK
Neuronal acetylcholine receptor; alpha3/beta2, sequence (P04757 whole entry): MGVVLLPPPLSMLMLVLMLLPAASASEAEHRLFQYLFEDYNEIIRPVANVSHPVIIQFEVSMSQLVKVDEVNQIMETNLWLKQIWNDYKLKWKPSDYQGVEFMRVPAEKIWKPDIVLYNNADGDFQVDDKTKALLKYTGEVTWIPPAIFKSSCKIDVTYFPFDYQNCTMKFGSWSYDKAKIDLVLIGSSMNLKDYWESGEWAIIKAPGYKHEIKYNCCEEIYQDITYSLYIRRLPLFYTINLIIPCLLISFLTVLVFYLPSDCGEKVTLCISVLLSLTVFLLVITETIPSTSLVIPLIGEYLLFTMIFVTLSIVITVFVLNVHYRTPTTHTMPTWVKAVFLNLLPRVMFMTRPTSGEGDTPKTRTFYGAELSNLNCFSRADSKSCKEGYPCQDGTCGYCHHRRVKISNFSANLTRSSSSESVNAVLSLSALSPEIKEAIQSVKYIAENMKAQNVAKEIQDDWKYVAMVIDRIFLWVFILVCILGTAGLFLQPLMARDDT
Neuronal acetylcholine receptor; alpha3/beta2, sequence (P12390 whole entry): as the sequence (P12390 whole entry) above
Neuronal acetylcholine receptor; alpha3/beta4, sequence (P04757 whole entry): as the sequence (P04757 whole entry) above
Neuronal acetylcholine receptor; alpha3/beta4, sequence (P12392 whole entry): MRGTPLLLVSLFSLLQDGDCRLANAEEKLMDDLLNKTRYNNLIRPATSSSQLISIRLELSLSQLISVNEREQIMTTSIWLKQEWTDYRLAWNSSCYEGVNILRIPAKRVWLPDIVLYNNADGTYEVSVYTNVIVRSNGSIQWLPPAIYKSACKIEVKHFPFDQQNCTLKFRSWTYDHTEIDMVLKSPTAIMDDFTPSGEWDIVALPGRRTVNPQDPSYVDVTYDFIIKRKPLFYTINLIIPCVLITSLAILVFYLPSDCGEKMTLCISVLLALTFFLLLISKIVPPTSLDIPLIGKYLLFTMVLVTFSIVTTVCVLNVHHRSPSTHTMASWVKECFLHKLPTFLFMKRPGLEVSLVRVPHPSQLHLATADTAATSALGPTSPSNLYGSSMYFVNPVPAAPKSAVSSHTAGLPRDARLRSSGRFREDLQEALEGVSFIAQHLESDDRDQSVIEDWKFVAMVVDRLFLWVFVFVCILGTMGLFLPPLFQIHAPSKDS

Take `CCCC[C@@H]1NC(=O)[C@H](CC)NC(=O)[C@H](Cc2ccccc2)NC(=O)[C@@H]2CSSC[C@H](NC(=O)CN)C(=O)N[C@@H](CSSC[C@@H](C(=O)O)NC(=O)[C@H](Cc3ccc(O)cc3)NC1=O)C(=O)N[C@@H](CO)C(=O)N[C@@H](CCCC)C(=O)N1CCC[C@H]1C(=O)N[C@@H](CC)C(=O)N2` (H-GCCS[Nle]P[Abu]CF[Abu][Nle]YC-OH; disulfide 2-8, 3-13): the IC50 in assay [1] is 0.31 µM; in assay [3], above 10 µM; in assay [4] it was above 10 µM. Further, the inhibition in assay [2] turned out to be 106%.
Regarding `CCCC[C@@H]1NC(=O)[C@H](CC)NC(=O)[C@H]([C@H](C)CC)NC(=O)[C@@H]2CSSC[C@H](NC(=O)CN)C(=O)N[C@@H](CSSC[C@@H](C(=O)O)NC(=O)[C@H](Cc3ccc(O)cc3)NC1=O)C(=O)N[C@@H](CO)C(=O)N[C@@H](Cc1cnc[nH]1)C(=O)N1CCC[C@H]1C(=O)N[C@@H](CC)C(=O)N2`, the IC50 in assay [1] was 0.463 µM; in assay [3] it was above 10 µM; in assay [4] it was above 10 µM. For the same molecule, the inhibition in assay [2] worked out at 110%.
For `CCCC[C@@H]1NC(=O)[C@H](CC)NC(=O)[C@H](Cc2ccccc2)NC(=O)[C@@H]2CSSC[C@H](NC(=O)CN)C(=O)N[C@@H](CSSC[C@@H](C(=O)O)NC(=O)[C@H](Cc3ccc(O)cc3)NC1=O)C(=O)N[C@@H](CO)C(=O)N[C@@H](Cc1cnc[nH]1)C(=O)N1CCC[C@H]1C(=O)N1CCC[C@H]1C(=O)N2` (H-GCCSHPPCF[Abu][Nle]YC-OH; disulfide 2-8, 3-13), the IC50 was 0.469 µM in assay [1], above 10 µM in assay [3] and above 10 µM in assay [4]. For the same molecule, the inhibition in assay [2] came out at 106%.
As for `CCCC[C@@H]1NC(=O)[C@H](CC)NC(=O)[C@H](Cc2ccccc2)NC(=O)[C@@H]2CSSC[C@H](NC(=O)CN)C(=O)N[C@@H](CSSC[C@@H](C(=O)O)NC(=O)[C@H](Cc3ccc(O)cc3)NC1=O)C(=O)N[C@@H](CO)C(=O)N[C@@H](Cc1cnc[nH]1)C(=O)N1CCC[C@H]1C(=O)N[C@@H](CC)C(=O)N2` (H-GCCSHP[Abu]CF[Abu][Nle]YC-OH; disulfide 2-8, 3-13), the results for the IC50 in assay [1], in assay [3] and in assay [4] were 0.307 µM, above 10 µM and above 10 µM, respectively. Moreover, in assay [2], the inhibition turned out to be 110%.
As for `CCCC[C@@H]1NC(=O)[C@H](Cc2c[nH]c3ccccc23)NC(=O)[C@H](Cc2ccccc2)NC(=O)[C@@H]2CSSC[C@H](NC(=O)CN)C(=O)N[C@@H](CSSC[C@@H](C(=O)O)NC(=O)[C@H](Cc3ccc(O)cc3)NC1=O)C(=O)N[C@@H](CO)C(=O)N[C@@H](Cc1cnc[nH]1)C(=O)N1CCC[C@H]1C(=O)N[C@@H](CC)C(=O)N2` (H-GCCSHP[Abu]CFW[Nle]YC-OH; disulfide 2-8, 3-13), the IC50 was 1.73 µM in assay [1], above 10 µM in assay [3] and above 10 µM in assay [4]. Also, the inhibition in assay [2] was found to be 101%.
Take `CCCC[C@@H]1NC(=O)[C@H](CC)NC(=O)[C@H](Cc2ccccc2)NC(=O)[C@@H]2CSSC[C@H](NC(=O)CN)C(=O)N[C@@H](CSSC[C@@H](C(=O)O)NC(=O)[C@H](Cc3ccc(O)cc3)NC1=O)C(=O)N[C@@H](CO)C(=O)N[C@@H](CCCC)C(=O)N1CCC[C@H]1C(=O)N1CCC[C@H]1C(=O)N2` (H-GCCS[Nle]PPCF[Abu][Nle]YC-OH; disulfide 2-8, 3-13): the IC50 in assay [1] is 0.397 µM; in assay [3], above 10 µM; in assay [4], above 10 µM. For the same molecule, the inhibition in assay [2] was 107%.
As for `CCC[C@@H]1NC(=O)[C@H](CC)NC(=O)[C@H]([C@H](C)CC)NC(=O)[C@@H]2CSSC[C@H](NC(=O)CN)C(=O)N[C@@H](CSSC[C@@H](C(=O)O)NC(=O)[C@H](Cc3ccc(O)cc3)NC1=O)C(=O)N[C@@H](CO)C(=O)N[C@@H](Cc1cnc[nH]1)C(=O)N1CCC[C@H]1C(=O)N[C@@H](CC)C(=O)N2`, the figures for the IC50 in assay [1], in assay [3] and in assay [4] were 1.93 µM, above 10 µM and above 10 µM, respectively. The inhibition in assay [2] stood at 84.5%.
On to `CCCC[C@@H]1NC(=O)[C@H](CO)NC(=O)[C@@H]2CSSC[C@@H](C(=O)O)NC(=O)[C@H](Cc3ccc(O)cc3)NC(=O)[C@H](CCC)NC(=O)[C@H](Cc3c[nH]c4ccccc34)NC(=O)[C@H]([C@H](C)CC)NC(=O)[C@H](CSSC[C@H](NC(=O)CN)C(=O)N2)NC(=O)[C@@H]2CCCN2C(=O)[C@@H]2CCCN2C1=O`, for which, in assay [2], the inhibition worked out at 58.3%.
With `CCCC[C@@H]1NC(=O)[C@H](CC)NC(=O)[C@H](Cc2ccccc2)NC(=O)[C@@H]2CSSC[C@H](NC(=O)CN)C(=O)N[C@@H](CSSC[C@@H](C(=O)O)NC(=O)[C@@H]3CCCN3C1=O)C(=O)N[C@@H](CO)C(=O)N[C@@H](Cc1cnc[nH]1)C(=O)N1CCC[C@H]1C(=O)N1CCC[C@H]1C(=O)N2` (H-GCCSHPPCF[Abu][Nle]PC-OH; disulfide 2-8, 3-13), the inhibition in assay [2] stood at 29.1%.
Take `CCCC[C@@H]1NC(=O)[C@H](CC)NC(=O)[C@H](Cc2ccccc2)NC(=O)[C@@H]2CSSC[C@H](NC(=O)CN)C(=O)N[C@@H](CSSC[C@@H](C(=O)O)NC(=O)[C@@H]3CCCN3C1=O)C(=O)N[C@@H](CO)C(=O)N[C@@H](CCCC)C(=O)N1CCC[C@H]1C(=O)N[C@@H](CC)C(=O)N2` (H-GCCS[Nle]P[Abu]CF[Abu][Nle]PC-OH; disulfide 2-8, 3-13): the inhibition in assay [2] worked out at 36.6%.
Same read-out and setting: as for `CCCC[C@@H]1NC(=O)[C@H](CO)NC(=O)[C@@H]2CSSC[C@@H](C(=O)O)NC(=O)[C@H](Cc3ccc(O)cc3)NC(=O)[C@H](CCC)NC(=O)[C@H](Cc3c[nH]c4ccccc34)NC(=O)[C@H](Cc3ccccc3)NC(=O)[C@H](CSSC[C@H](NC(=O)CN)C(=O)N2)NC(=O)[C@H](CC)NC(=O)[C@@H]2CCCN2C1=O` (H-GCCS[Nle]P[Abu]CFW[Nva]YC-OH; disulfide 2-8, 3-13), the figure is 67.9%.
Still for that read-out and setting: as for `CCCC[C@@H]1NC(=O)[C@H](CO)NC(=O)[C@@H]2CSSC[C@@H](C(=O)O)NC(=O)[C@@H]3CCCN3C(=O)[C@H](CCC)NC(=O)[C@H](Cc3c[nH]c4ccccc34)NC(=O)[C@H](Cc3ccccc3)NC(=O)[C@H](CSSC[C@H](NC(=O)CN)C(=O)N2)NC(=O)[C@H](CC)NC(=O)[C@@H]2CCCN2C1=O` (H-GCCS[Nle]P[Abu]CFW[Nva]PC-OH; disulfide 2-8, 3-13), the figure is 41.1%; as for `CCCC[C@@H]1NC(=O)[C@H](CC)NC(=O)[C@H]([C@H](C)CC)NC(=O)[C@@H]2CSSC[C@H](NC(=O)CN)C(=O)N[C@@H](CSSC[C@@H](C(=O)O)NC(=O)[C@@H]3CCCN3C1=O)C(=O)N[C@@H](CO)C(=O)N[C@@H](Cc1cnc[nH]1)C(=O)N1CCC[C@H]1C(=O)N[C@@H](CC)C(=O)N2`, 36.2%.
With `CCCC[C@@H]1NC(=O)[C@H](Cc2c[nH]c3ccccc23)NC(=O)[C@H]([C@H](C)CC)NC(=O)[C@@H]2CSSC[C@H](NC(=O)CN)C(=O)N[C@@H](CSSC[C@@H](C(=O)O)NC(=O)[C@@H]3CCCN3C1=O)C(=O)N[C@@H](CO)C(=O)N[C@@H](Cc1cnc[nH]1)C(=O)N1CCC[C@H]1C(=O)N1CCC[C@H]1C(=O)N2`, the inhibition in assay [2] was found to be 10.1%.
With `CCCC[C@@H]1NC(=O)[C@H](CO)NC(=O)[C@@H]2CSSC[C@@H](C(=O)O)NC(=O)[C@H](Cc3ccc(O)cc3)NC(=O)[C@H](CCC)NC(=O)[C@H](Cc3c[nH]c4ccccc34)NC(=O)[C@H]([C@H](C)CC)NC(=O)[C@H](CSSC[C@H](NC(=O)CN)C(=O)N2)NC(=O)[C@H](CC)NC(=O)[C@@H]2CCCN2C1=O`, in assay [2], the inhibition worked out at 61.9%.
Still for that read-out and setting: as for `CCCC[C@@H]1NC(=O)[C@H](Cc2c[nH]c3ccccc23)NC(=O)[C@H]([C@H](C)CC)NC(=O)[C@@H]2CSSC[C@H](NC(=O)CN)C(=O)N[C@@H](CSSC[C@@H](C(=O)O)NC(=O)[C@@H]3CCCN3C1=O)C(=O)N[C@@H](CO)C(=O)N[C@@H](CCCC)C(=O)N1CCC[C@H]1C(=O)N1CCC[C@H]1C(=O)N2`, the figure is 6.3%; as for `CCCC[C@@H]1NC(=O)[C@H](CO)NC(=O)[C@@H]2CSSC[C@@H](C(=O)O)NC(=O)[C@@H]3CCCN3C(=O)[C@H](CCC)NC(=O)[C@H](CC)NC(=O)[C@H]([C@H](C)CC)NC(=O)[C@H](CSSC[C@H](NC(=O)CN)C(=O)N2)NC(=O)[C@H](CC)NC(=O)[C@@H]2CCCN2C1=O`, 19.2%; as for `CCC[C@@H]1NC(=O)[C@H](CC)NC(=O)[C@H]([C@H](C)CC)NC(=O)[C@@H]2CSSC[C@H](NC(=O)CN)C(=O)N[C@@H](CSSC[C@@H](C(=O)O)NC(=O)[C@@H]3CCCN3C1=O)C(=O)N[C@@H](CO)C(=O)N[C@@H](Cc1cnc[nH]1)C(=O)N1CCC[C@H]1C(=O)N[C@@H](CC)C(=O)N2`, 41.2%.
In the case of `CCC[C@@H]1NC(=O)[C@H](Cc2c[nH]c3ccccc23)NC(=O)[C@H](Cc2ccccc2)NC(=O)[C@@H]2CSSC[C@H](NC(=O)CN)C(=O)N[C@@H](CSSC[C@@H](C(=O)O)NC(=O)[C@@H]3CCCN3C1=O)C(=O)N[C@@H](CO)C(=O)N[C@@H](Cc1cnc[nH]1)C(=O)N1CCC[C@H]1C(=O)N1CCC[C@H]1C(=O)N2` (H-GCCSHPPCFW[Nva]PC-OH; disulfide 2-8, 3-13), the inhibition in assay [2] worked out at 49%.
